Screens: PubChem, The Scripps Research Institute Molecular Screening Center
An excerpt weighted towards active compounds, which were near 2.7% of everything screened.
pPAFAH FP inh = pPAFAH (human) enzyme inhibition; Q13093; recombinant pPAFAH, FP-rhodamine probe fluorescence polarization; inhibition, % at 3.39 µM; 330,000 compounds, 1.5% hits;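 active = inhibition above the mean inhibition across the screen plus 3 SD, cut at about 25% in these data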;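 also: inhibitors block binding of the rhodamine activity-based probe so polarization drops; 0% = enzyme with DMSO and 100% = wells lacking pPAFAH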
PAFAH1B2 inh = PAFAH1B2 (human) inhibition; P68402; recombinant PAFAH1B2, FP-rhodamine activity probe, fluorescence polarization; inhibition, % at 3.39 µM; 340,000 compounds, 1.2% hits;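 active = inhibition above the mean of all tested compounds plus 3 SD, cut at about 24% in these data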;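 also: 0% = enzyme with DMSO and 100% = wells lacking PAFAH1B2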
Target sequence (P68402 whole entry, looked up): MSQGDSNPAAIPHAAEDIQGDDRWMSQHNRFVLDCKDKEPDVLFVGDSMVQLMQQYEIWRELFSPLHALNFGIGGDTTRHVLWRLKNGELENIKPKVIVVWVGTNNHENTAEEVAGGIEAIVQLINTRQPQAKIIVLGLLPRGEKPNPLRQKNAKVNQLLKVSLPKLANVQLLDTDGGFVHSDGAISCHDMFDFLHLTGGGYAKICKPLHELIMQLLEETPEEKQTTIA
PAFAH1B3 inh = inhibitors of human PAFAH1B3; Q15102; recombinant PAFAH1B3, FP-rhodamine probe, fluorescence polarization; inhibition, % at 3.39 µM; 340,000 compounds, 0.28% hits; AID 492972;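 active = inhibition above the screen-wide average of all tested compounds plus 3 SD, cut at about 25% in these data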;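 also: 0% = enzyme with DMSO only and 100% = wells lacking PAFAH1B3 protein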
PAFAH2 inh = PAFAH2 (human) inhibition; Q99487; recombinant PAFAH2, FP-rhodamine activity probe, fluorescence polarization; inhibition, % at 3.39 µM; 340,000 compounds, 0.99% hits;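 active = inhibition above the mean over all tested compounds plus 3 SD, cut at about 30% in these data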;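 also: inhibitors block probe labeling of enzyme so polarization drops; 0% = enzyme with DMSO and 100% = wells lacking PAFAH2 protein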
RBBP9 inh = blocks human serine hydrolase RBBP9; O75884; recombinant RBBP9, FP-Rh probe fluorescence polarization; 220,000 compounds, 0.2% hits; AID 1515; inhibition, % at 7.94 µM;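 active = inhibition above the campaign mean of all tested compounds plus 3 SD, cut at about 14% in these data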;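 also: plate controls were DMSO wells with RBBP9 for no effect and wells lacking RBBP9 protein for full effect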
Target sequence (O75884 whole entry, looked up): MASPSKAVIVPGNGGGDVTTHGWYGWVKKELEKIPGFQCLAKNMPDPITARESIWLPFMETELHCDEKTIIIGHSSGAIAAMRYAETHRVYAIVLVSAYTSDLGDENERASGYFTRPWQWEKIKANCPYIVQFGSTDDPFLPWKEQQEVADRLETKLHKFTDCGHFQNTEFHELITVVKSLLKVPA
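Test system: recombinant human RBBP9. Quantity: 2.5 µM RBBP9 dispensing solution, before mixing. Detection: FP readout at 525/598 nm. Reagent: Serine-hydrolase probe FP-Rh, 375 nM pre-mixing. Measure: % inhibition. Control set: DMSO-treated enzyme wells and wells lacking RBBP9. Buffer or medium: Tris-NaCl-Pluronic buffer, pH 8.0. Times: preincubation 30 min plus labeling 45 min at 25 °C.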
RBBP9 inh conf = confirmation of human RBBP9 inhibitors | 410 compounds, 36% hits | recombinant RBBP9, FP-Rh probe fluorescence polarization | inhibition, % at 7.94 µM | shares compounds with RBBP9 inh;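 active = inhibition above the hit cutoff derived for the primary screen, cut at about 15% in these data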;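 also: 0% = RBBP9 with DMSO and 100% = wells lacking RBBP9 protein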
An asterisk follows results filed as active; x = no result shown.

SMILES	pPAFAH FP inh	PAFAH1B2 inh	PAFAH1B3 inh	PAFAH2 inh	RBBP9 inh	RBBP9 inh conf
CCC1CCC2(CC1)NNC(=S)NN2	4	3	7	0	-3	x
CCOC(=O)c1c(C)[nH]c(C(=O)OCC(=O)Nc2sccc2C(N)=O)c1C	-26	-10	-19	-29	x	x
O=C(CN1c2ccccc2Sc2ccccc21)NNC(=S)Nc1ccc(Cl)cc1Cl	34*	-2	-3	4	-4	x
CCOc1cc(/C=C2\SC(=O)N(CC(=O)Nc3ccccc3F)C2=O)cc([N+](=O)[O-])c1O	32*	8	15	34*	-7	x
C[C@H](CO)N1C[C@H](C)[C@@H](CN(C)S(=O)(=O)c2cccs2)Oc2ccc(NC(=O)Nc3ccc4c(c3)OCO4)cc2C1=O	18	15	16	13	x	x
CN(C(=O)/C=C/c1ccco1)c1ccccc1C(=O)O	6	0	2	1	17*	5
Cc1cc(=O)[nH]c2c(N=Nc3ccc(O)cc3)c(N)nn12	x	7	8	13	23*	34*
O=C(CNC(=S)N(CCCN1CCOCC1)Cc1cccs1)NCCCN1CCOCC1	2	6	4	4	0	x
COc1ccc(OC)c(NC(=O)C2CCN(S(=O)(=O)c3c(C)noc3C)CC2)c1	8	-4	11	0	16*	7
CCc1ccc(/C=C2/SC(=S)N(CCCC(=O)Nc3ccccc3C(=O)O)C2=O)cc1	-2	61*	6	44*	x	x
O=C(/C=C/c1ccccc1)CC(O)(c1ccccc1)C(F)(F)F (stereo not given)	2	55*	-2	9	-2	x
CCn1c(N)nc2c1c(=O)n(C)c(=O)n2C	8	1	1	9	-8	x
O=C(NCCc1ccc(Cl)cc1)C1CCC(=O)N1C1CCCC1 (stereo not given)	-2	56*	5	3	-11	x
O=C(CCS(=O)(=O)c1ccc(Br)cc1)NCCC1=CCCCC1	1	26*	10	0	x	x
Oc1ccc(Nc2nc(-c3ccc(O)cc3)cs2)cc1	3	0	9	-2	18*	14*
CCCCC[C@H](O)/C=C/[C@@H]1[C@@H](C/C=C\CCCC(=O)OC)[C@@H](O)C[C@H]1O	5	4	12	1	18*	28*
O=c1ccc(N=Nc2ccccc2)ccc1O	13	3	-1	2	18*	4
COc1ccccc1C(=O)NCCC(=O)Nc1ncccc1O	5	5	0	-5	x	x
COC(=O)c1cn(NC(=O)c2ccccc2[N+](=O)[O-])c(=O)c2ccccc12	1	1	7	-5	-9	x
C=CCSc1nnc(NC(=O)c2c(CC)noc2C)s1	0	4	11	0	x	x
Oc1ccc(Nc2nc3ccccc3nc2Nc2ccc(O)cc2)cc1	11	27*	40*	-35	21*	37*
Cc1cc(/C=N/n2c(COc3ccccc3)nc3ccccc3c2=O)c(O)c([N+](=O)[O-])c1	31*	8	16	-7	-4	x
CCOC(=O)C1(Cc2ccc(OC)cc2)CCN(C(=O)c2cccc3nccnc23)CC1	1	-2	5	3	16*	2
CNCc1ccccc1Sc1cc(O)ccc1O	25*	1	5	1	18*	84*
C=CCOc1cccc(C2C(C(=O)c3cc4ccccc4o3)=C(O)C(=O)N2c2cc(C)on2)c1 (stereo not given)	11	12	6	13	x	x
SMILES	pPAFAH FP inh	PAFAH1B2 inh	PAFAH1B3 inh	PAFAH2 inh	RBBP9 inh	RBBP9 inh conf
Cc1ccnc(NC(=O)c2ccc([N+](=O)[O-])s2)c1	0	7	2	4	x	x
Fc1ccccc1NC(=S)NCCc1ccc(Cl)cc1	x	13	3	-1	x	x
CCN(CC)c1ccc(C(=O)OCC(=O)NC(C)(C)C)cc1	34*	7	4	81*	1	x
CC(C)[C@H](NC(N)=O)C(=O)NNC(=O)COc1cccc(C(F)(F)F)c1	15	3	4	3	-3	x
CN(c1ccc(Cl)cc1)c1cc(=O)n(C)c2ccccc12	2	29*	1	-4	7	x
O=[N+]([O-])c1ccc(Nc2c3ccccc3nc3ccccc23)cc1	x	11	9	1	16*	12
Oc1c(/C=N/Nc2cccc3cccnc23)ccc2ccccc12	30*	3	3	-18	-3	x
CN(C)c1cccc(C(=O)OCC(=O)NCC2CCCO2)c1 (stereo not given)	6	-3	-2	24	-1	x
COc1cc(C2Nc3cccc4cccc(c34)N2)ccc1OC(C)=O	11	10	38*	5	-5	x
Cc1cc(C)nc(Sc2c(C)nn(-c3ccccc3)c2C)n1	2	5	1	7	15*	0
COc1ccc(CN(C)C(=O)c2cnc(OC)cc2C(F)(F)F)c(OC)c1	-2	3	-6	6	-2	x
COc1ccc(OC)c(NC(=O)c2cccnc2Sc2cc(C)ccc2C)c1	1	-2	0	1	41*	2
CC1Cc2cc(/C(O)=C3/C(=O)C(=O)N(CCN4CCOCC4)C3c3ccc([N+](=O)[O-])cc3)ccc2O1 (stereo not given)	7	2	4	-1	x	x
O=C(Cc1ccc2c(c1)OCCO2)N1CCN(c2ccccc2)CC1	5	-3	3	2	9	x
CC(C)(C)NC(=O)COC(=O)/C=C/c1ccccc1[N+](=O)[O-]	32*	0	5	29	-3	x
CN(Cc1cnccn1)Cc1nc(Cc2ccccc2Cl)no1	6	3	-1	-2	-4	x
COc1cc(C(=O)NC2CCCc3ccccc32)ccc1OCC(=O)Nc1ccc(F)cc1 (stereo not given)	-1	-4	0	2	1	x
Clc1ccccc1-c1nnc(-c2ccc3c(c2)OCO3)o1	2	-2	5	-5	-6	x
CCCCn1c(N)c(N(CC(C)C)C(=O)c2ccco2)c(=O)[nH]c1=O	-2	5	5	2	x	x
N#Cc1ccsc1NC(=O)CSc1ncn[nH]1	-3	0	3	12	15*	2
O=C(CSc1ncn[nH]1)NCCc1ccccc1	-3	3	0	-6	-7	x
CC(=O)Nc1ccc(C(=O)OCc2ccc(F)cc2)cc1	-1	10	-2	22	-8	x
COc1ccc(CNC(=O)C/C(C)=N/NC(=O)COc2ccccc2)cc1	-1	-2	5	1	-3	x
COCCCNC(=O)c1cc2cc(Br)ccc2oc1=O	0	4	6	-3	-10	x
O=C1c2cccc3cccc(c23)C(=O)N1c1nccs1	5	1	6	-6	12	x
Nc1[nH]n(-c2ccccc2)c(=O)c1N=Nc1ccc2ncsc2c1	16	6	3	8	19*	34*
